Test results published in the EternaBench riboswitch data.

Test system: MS2 coat protein
Assay: apparent Kd, MS2 coat protein; higher = weaker binding; RNA-MaP array; FMN 200 µM where present
Summary of the method: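 SNAP-549-labelled MS2 coat protein, doubled from 0.7 or 1.5 nM to 3 µM, was titrated over designs transcribed by stalled E. coli RNA polymerase on Illumina sequencing-chip clusters. Titrations were run without and then with constant ligand in 100 mM Tris-HCl pH 7.5, 80 mM KCl, 4 mM MgCl2, BSA, DTT, yeast tRNA and Tween-20. The apparent Kd is the median of filtered per-cluster fits to green signal normalised to red-channel RNA signal and control-cluster median Fmax.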

[1] = designed as: OFF switch for flavin mononucleotide, no ligand
[2] = ligand present: flavin mononucleotide, designed as: OFF switch for flavin mononucleotide
[3] = designed as: ON switch for flavin mononucleotide, no ligand
[4] = ligand present: flavin mononucleotide, designed as: ON switch for flavin mononucleotide

Sequence	apparent Kd [1] [nM]	apparent Kd [2] [nM]	apparent Kd [3] [nM]	apparent Kd [4] [nM]
UGGUUGUGUGUUAGGAUAUGGUCUGGUGUUUCGGGCUAGAAGGGACAUGAGGAUCACCCAUGUGGCUGGCGGGU	127	126		
GAGCGGAUGUCAGGAUAUCGCCGCGUGAAAAGGCGAGAAGGGACAUGAGGAUCACCCAUGUACUCAUAGGGCCAGCUUGGGCUA	9.71	29.1		
GACAUUGACAAGAAGGCAAACAUGAGGAUCACCCAUGUUCUGCAUGUAUAUUGAGGAUAUUGCCAAUGUAUGUGGAUCACCCAA	6.25	15.2		
CGUACGUCAGGAUAUCUGAUGUCUAACUUCGGUUAGACAUCAGAGAAGGGACAUGAGGAUCACCCAUGUACGAG	88.3	105		
GCGGUAAAGAUCCAUUUUUACAACAUGAGGAUCACCCAUGUGCAGGAUAUCGAAUGUUUUAUAUUCGAGAAGGGCAAUUACCGC	20.7	57.5		
AAAUCUUACGAAGGAUAUACAAACAUGAGGAUCACCCAUGUGUGUUUCGUGUAACUGAAAUUCGGGUAGAAGGUCGUAGACAUA	24.3	15		
ACUAGAUGAGGAUAUACACAUUUUAGUGUUCCUCUAGAUUAACAUGAGGAUCACCCAUGUAGAAGGCAUCAUUU	78.5	231		
AAAUUUAACGAAGGAUAUGGUUACAUGAGGAUCACCCAUGUGUGCCUUGUGAUUUUGUUUAAGUUCCAGAAGGUCGUAUACAUA	26.4	168		
GGCACACAUGAGGAUCACCCAUGUGAGGAUAUGGUGCGAUCGUCGAAAGACGAUAGCACCAGAAGGCACAUGCC	18.2	39.5		
UUUUACUAGUAAGGAUAUAUUAGCGAUUAGCUUGUAGAAGGUACAGUCUUAUGUAUAACAUGUUAACAUGAGGAUCACCCAUGU			52	34.2
GCAGCACAAUAUUACAUGAGGAUCACCCAUGUCGAUUGUUAUGAGGAUAUGCAUCGUAUGAAGUUGCAGAAGGCAUUGUGCUGC			9.4	6.09
CGCUCAAGAGAGAAGGAUAGAAUCAGAAGGCGUAACAUGAGGAUCACCCAUGUUUAGUAGUGUAACGAGGAUAUGAAAUGAGCG	9.61	10.8		
CCUAUGUGAGGAUAUCACUGGUCUUUUCAUUAGAUGAUCAGUGAGAAGGCACAUGAGGAUCACCCAUGUCAGUG	90.7	26.7		
GCUCCCGGUGUCAGGAUAUAGAGUUGGAAACGCCACUAGAAGGGACAUGAGGAUCACCCAUGUCAAGUUCGCUC	14.8	14.9		
ACUAUACGAGGAUAUACUGACAGGCCUCAGGCAUACAUCAAACAUGAGGAUCACCCAUGUAGAAGGCGUAUACU	30.4	68.1		
AAACAUGUCCGAGGAUAUCUGGAAACAUUUUCAAGAGAAGGCGGACAUGAGGAUCACCCAUGUCUCUCCUCAUCAACUACAAAC	8.57	53.2		
CUUUUGUGAGGAUAUUAGUAGUAAAUAAAUAAAAUUAUUACUGAGAAGGCACAUGAGGAUCACCCAUGUUCCUC	32.5	405		
UUAAAUCAUGUAGGAUAUGCAUGGCGAAGCUACGCAGAAGGACAUGAGGAUCACCCAUGUUCUAGCUACCGGAUACGGUGGCAA	21.5	87.4		
CAGCGAUAGCUAAAGUAUCUAUCAGAGGAUAUUUAUGAAACAUGAGGAUCACCCAUGUGAAACUGGGAGAAGGCUGAUAGAUAG			11.9	5.47
AAUGCCAAUGAAGGAUAUACAAACAUGAGGAUCACCCAUGUGUCUUUCGUGUAAGUGGAAUUCGCGUAGAAGGUCAUUGACAUA	38.3	22.3		
CGGGCAUAUCGAGGAUAUAAGUCUAGGACAUGAGGAUCACCCAUGUAUGUCUUAGAAGGCGAUAUGCCCAGCCUGUUACAGGCA			30	6.01
CGUUUGUAAGGAUAUAGCCACAUUACGAAUAAGUAGUGUGGCUAGAAGGUACAUGAGGAUCACCCAUGUAUGGG	157	192		
ACACAUGUCCGAGGAUAUCUGAGAUCAUUUUCAAGAGAAGGCGGACAUGAGGAUCACCCAUGUCUCUCCUCAUCAACUCCAAAU	8.06	49.2		
AUUAUAAAGGUAGGAUAUAGUAUUAUAAUUAAAUUAGAAGGAUCUCACAUGAGGAUCACCCAUGUAAGAGGAUCACCCAUGUAU	9.64	9.62		
UUGGACGUCGUAGGAUAUGUAGGAUAUUCCUACAUGAGGAUCACCCAUGUUGACAUGGAAGAAGGACAGAAGGACAAUGUCCAU			414	7.5
CAUCCACAUGAGGAUCACCCAUGUGAGGAUAUGAUACUAUGUACUUCGGUACAUAGUAUCAGAAGGCACAGGUG	120	37.4		
GGAUCGUAUGUCAGGAUAUACCACUGGAUACAGUGGUAGAAGGGACAUGAGGAUCACCCAUGUUCUAUCGAUCC	15.9	20.4		
GAGAUGUGAGGAUAUCUAGACCGCGGAAGAGCCGCAGUCCGAGAGAAGGCACAUGAGGAUCACCCAUGUGAUGA	33.4	61.2		
